# Fewer inactive variants are shown than the library holds.
# B1: tRNA (parent)
# chain: GUUCCGUUGGCGUAAUGGUAACGCGUCUCCCUCCUAAGGAGAAGACUGCGGGUUCGAGUCCCGUACGGAACG
# Variants of: B1
# Assay: yeast fitness relative to wild type (ratio to wild type); higher = fitter; tRNA-Arg(CCU), competitive growth, 37 C, YPD
# Method in brief: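 For this measurement, the tRNA-Arg(CCU) gene was varied by chemical synthesis at a 3% per-site mutation rate across 69 sites, and each variant was placed at the native genomic locus in Saccharomyces cerevisiae. The pooled strains went through a 24-hour competition in YPD at 37°C in six parallel replicates, with amplicons from start and end populations read by 100-nucleotide paired-end sequencing. Darwinian fitness relative to wild type followed from the change in each genotype's frequency. Genotypes needed ≥ 100 starting reads, and estimates < 0.5 were set to 0.5.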
row,Variant,yeast fitness
1,GUUCCGUUGCCGUAAUGGUAAAGGGUCUCCCUCCUAAGGAGAAGACUGCGGGAUCGAGUCCUGUACGGAACG,≤ 0.5
2,GUUCCGUUGCCGUAAUGGUAACGCGUGUCGCUCCUAAGGAGAAGACUGCGGGUUCGAAUCCCGUACGGAACG,0.557
3,GUUCCGUUGCCGUAAUGGUAACCCGUCUCCCUCCUAAGGAGAAGUCUGCGGGUUCGAGGCCCGUACGGAACG,0.528
4,GUUCCGUUGCCGUAAUGGUAACGGGUCUCCCUCCUAAGGAGAAGAUUGCGGGUUCGAGUCCCGUACGGUACG,0.569
5,GUUCCGUUGCCGUAAUGGUAACGCGUCUCCCUCCUAAGGAGACGACUGCGGGUUCGAGUCCCGUACGGAACG,0.591
6,GUUCCGUUGCCGUAAUGGUAACGCGUCUCGCUCCUAAGGAGAAGAUUGCGGGUUCGAGUCCCGUACGGAACG,≤ 0.5
7,GUUCCGUUGCCGUAAUGGUAACGCGUCUCUCUCCUAAAGAGAAGACUGCGGGUUCGAGUCCCGUACGGAACG,0.531
8,GUUCCGUUGCCGUAAUGGUAAAGGGUCUCCCUCCUAAGGAGAAGACUGCGCGUUCGAGUCCUGUACGGAACG,≤ 0.5
9,GUUCCGUUGCCGUAAUGGUAAGGCGUCUCCCUACUAAGGAGAAGACUGCGGGUUCGAGUCCCGUACGGAACG,0.581
10,GUUCCGUUGCCGUAAUGGUAACGUGUCUACCUCCUAAGGAGAAGUGAGCAGGUUCGAGUCCCGUACGGAACG,0.702
11,GUUCCGUUGCGGUAAUGGUAACGCGUCUCCCUCCUAAGGAGAAGACUGCAGGUUCGAGUCCCGUCCGGAACG,≤ 0.5
12,GUUCCGUUGCGGUAAUGGUAACGCGUCUCCUUCCCAAGGAGAAGACUGCGGGUACGAGUCCCGUACGGAACG,≤ 0.5
13,GUUCCGUUGCCGUAAUGGUAACGUGUCUCCCUCCUAAGGAGAAGACUGCGGGUUCGAGUCCCGUACGUAACG,≤ 0.5
14,GUUCCGUUGCCGUAAUGGUAACGCGUCUCCCUGCUCAGGAGAAGAAUGCGGGUUCGAGUCCCGUUCGGAACG,0.53
15,GUUCCGUUGCCGUAAUGGUAACGCAUCUCCCUCCUAAGGAGAAGACUGCGGGUUCGAGUCCCGUACGGAACG,0.691
16,GUUCCGUUGCCGUAAUGGUAACGCGUCUCCCUCCUAAGGAGAAGACUGCGGGUUUGAGACCCGUACGGAACG,≤ 0.5
17,GUUCCGUUGCGGUAAUGGUAACGCGUCUCCCUCCUAAGGAGAAGACUGCGGGUUCCAGUCCCGUACGAAACG,≤ 0.5
18,GUUCCGUUGCCGUAAUGGUAACGCGUCUCCCUCGUAAGGAGAAGACUGCGGGUUCGAGUCCCAUACGGUCCG,≤ 0.5
19,GUUCCGUUGCCAUAAUGGUAACGCGUCUCCCUCCUAAGGAGAAGACUGCGGGUACGAGUCCCGUACGAAACG,≤ 0.5

row,Variant,yeast fitness
1,GUUCCGUUGCCGUAAUGGUAACGCGUCUACCUACUAAGGAGAAGACUGCGGGUUCGAGUCCUGUACGGAACG,0.6
2,GUUCCGUUGCCGUAAUGGUAACGCGUCUCCCUGCUAAGGAGAAGACUGCGGGUUCGAGUCCAGUACCGAACG,≤ 0.5
3,GUUCCGUUGCUGUAAUGGUAACGCGUCUCCCUCCUAAGGAGAAGACUGCGGGUUCGAGUCCCGUACAGAACG,≤ 0.5
4,GUUCCGUUGCCCUAAUGGUAACGCGUCUCCCUCCUAAGGAGAAGAGUGCGGGUUUGAGUCCCGUACGGAACG,≤ 0.5
5,GUUCCGUUGCCGUAAUGGUAACGCGUCUUCUUCCUAAGGAGAAGACUGCGGGUUCGAGUCCCUUACGGAACG,≤ 0.5
6,GUUCCGUUGCCGUAAUGGUAACGCGUCUCCCUCCUAAGGAGACGAGUGCGGGUUGGAGUCCCGUUCGGAACG,0.547
7,GUUCCGUUGCCGUAAUGGUAACGCGUCUCCCUACUAAGGUGAAGACUGCGGGUACGAGUCCCGUACGGAACG,≤ 0.5
8,GUUCCGUUGCCGUAAUGGUAACGAGUCUCCCUCCUAAGGAGAACACUGCGGGUUCGAGUCCCGUACGGAACG,≤ 0.5
9,GUUCCGUUGCCGUAAUGGUAAGGCGUCUACCUCCUAAGGAGAAGAUUGCGGGUUCGAGUCCCGUCCGGAACG,0.538
10,GUUCCGUUGCUGUAAUGGUAACGUGUCUCCCUGCUUAGGAGAAGACUGCGGGUUCGAGUCCCGUACGGAACG,≤ 0.5
11,GUUCCGUUGCCGUAAUGGUAACGCGUCUCCGUCCUAAGGAGAAGACUGCGGGUUCGAGUCCCGUACGGAACG,0.631
12,GUUCCGUUGCCGUAAUGGUAACGCGUCUCUCUCCUAAGGAGAAGACUGCGGGUUCGAGUCCCGUAAGGAACG,≤ 0.5
13,GUUCCGUUGCCGUAAUGGUAAAGGGUCUCCCUCCUAAGGAGAAGACUGCGGGUUCGAGUCCCGUACGCAACG,≤ 0.5
14,GUUCCGUUGCCGUAAUGGUAACGCGUUUCCCUCCUAAGGUGAAGUCUACGGGUUCGAGUCCCGUACGGAACG,≤ 0.5
15,GUUCCGUUGCAGUAAUGGUAACGCGUCUCCCUCAUAAGGAGAAGACUGCGAGUUCGAGUCGCGUACGGUACG,≤ 0.5
16,GUUCCGUUGCCGUAAUGGUAAAGCGUCUCCCUCCUAAGGAGAAGACUGCGGGUUCGAGUGUCAUACGGAACG,≤ 0.5
17,GUUCCGUUGCCGUAAUGGUAACCCGUCUCCCUCCUAAGGAGAAGACUGCGGGUUCGAGUCCCGUCCGGAACG,≤ 0.5
18,GUUCCGUUGCCGUAAUGGUAACGUGUCUCCCUCGUAAGGAGAAGACUGCGGGUUCGAGUCCCGUCCGGAACG,≤ 0.5
19,GUUCCGUUGCUGUAAUGGUAGCGCGUCUCCCUCCUAAGGGGAAGACUGCGGGUUCGAGUCCCGUACGGAACG,≤ 0.5

# Source: the RNAGym collection of RNA variant scans (doi:10.1126/science.aae0568)
